Measured values: ChEMBL document CHEMBL5678802, “Small-molecule p21-activated kinase inhibitor PF-3758309 is a potent inhibitor of oncogenic signaling and tumor growth” (Proc Natl Acad Sci U S A, 2010)
pIC50, pKi: −log10 of the molar value.

Experiments:
Hs 766 = assay: Antiproliferative activity against human Hs766T cells assessed as inhibition of cell proliferation incubated for 3 days by CellTiter-Glo Luminescent Cell Viability Assay; format: functional, cell-based; conditions: Hs 766, 72 h
In short: (§1)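 Cancer cell lines seeded in 384-well plates on day 1; compound added on day 2 and left for 3 days. On day 5 all medium was aspirated, and viable cells were quantified by CellTiter-Glo luminescence, which measures cellular ATP. Dose-dependent effects on proliferation were determined.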

CFPAC-1 = assay: Antiproliferative activity against human CFPAC-1 cells assessed as inhibition of cell proliferation incubated for 3 days by CellTiter-Glo Luminescent Cell Viability Assay; format: functional, cell-based; conditions: CFPAC-1, 72 h; in short: as §1
HCT-116 = assay: Antitumor activity against human HCT-116 cells xenografted in nude mouse assessed as inhibition of [3H]FLT uptake at 25 mg/kg, po administered once a day for 6 day and measured after 2 hrs post [3H]FLT administration by scintillation counter analysis relative to control; format: functional; conditions: HCT-116, 144 h
In short: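 HCT116 xenograft mice (tumors 300–350 mm3, n = 5 per group) received oral vehicle or compound, with harvests on days 2, 3 and 6. Isoflurane-anesthetized mice were given [3H]FLT (15 nCi/g, i.p.) 2 h before killing. Tumor and liver were weighed, solubilized and scintillation-counted. SUV = C/(ID/W), and uptake is reported as the tumor-to-liver SUV ratio.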

[1] = target: Protein kinase C theta type (Homo sapiens, UniProt Q04759); assay: Inhibition of human PKCtheta assessed as inhibition constant in presence of ATP
Protein kinase C theta type, sequence (Q04759 whole entry): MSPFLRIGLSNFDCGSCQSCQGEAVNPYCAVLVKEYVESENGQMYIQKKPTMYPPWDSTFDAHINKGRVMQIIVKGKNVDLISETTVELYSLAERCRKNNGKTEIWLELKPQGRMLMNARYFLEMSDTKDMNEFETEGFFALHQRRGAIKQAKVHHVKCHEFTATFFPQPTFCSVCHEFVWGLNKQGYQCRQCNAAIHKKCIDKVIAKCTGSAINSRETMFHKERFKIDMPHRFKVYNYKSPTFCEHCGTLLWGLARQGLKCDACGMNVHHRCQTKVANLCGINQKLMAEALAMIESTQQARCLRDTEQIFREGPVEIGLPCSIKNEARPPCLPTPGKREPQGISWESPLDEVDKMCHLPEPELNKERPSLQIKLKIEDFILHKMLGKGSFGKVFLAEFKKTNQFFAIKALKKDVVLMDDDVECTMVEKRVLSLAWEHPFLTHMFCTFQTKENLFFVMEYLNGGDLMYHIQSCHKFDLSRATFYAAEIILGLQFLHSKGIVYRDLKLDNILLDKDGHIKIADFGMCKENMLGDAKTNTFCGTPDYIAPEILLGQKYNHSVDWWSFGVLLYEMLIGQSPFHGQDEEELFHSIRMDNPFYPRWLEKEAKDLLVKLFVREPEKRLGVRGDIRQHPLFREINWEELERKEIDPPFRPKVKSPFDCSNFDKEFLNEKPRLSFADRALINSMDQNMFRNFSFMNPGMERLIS

pKi [1]: 8.00
SMILES: Cc1nc(Nc2n[nH]c3c2CN(C(=O)N[C@H](CN(C)C)c2ccccc2)C3(C)C)c2sccc2n1 [PF-03758309]
pIC50 (Hs 766): 6.38
pIC50 (CFPAC-1): 5.88
inhibition in vivo at 25 mg/kg (HCT-116): 43.1%
